Activity calls are given as the source filed them. No cut-off for these calls is given here.
What was measured:
[1] = system: Mus musculus; test: Anticonvulsant activity in Swiss Albino mouse at 300 mg/kg, ip after 0.5 hr by MES test; type: functional, organism-based; parameters: dose 300 mg/kg
Procedure, shortened: (§1)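 Mice (Swiss, 20-25 g) given i.p. doses of 30, 100 and 300 mg/kg under ADD program protocols, three per group, examined at 0.5 and 4 h in MES, scPTZ, scSTY or scPIC seizure tests. Value is the minimum dose protecting half or more of the mice.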

[2] = system: Mus musculus; test: Anticonvulsant activity in Swiss Albino mouse at 300 mg/kg, ip after 4 hrs by MES test; type: functional, organism-based; parameters: dose 300 mg/kg; procedure, shortened: as §1
[3] = system: Mus musculus; test: Anticonvulsant activity in Swiss Albino mouse at 300 mg/kg, ip after 0.5 hr by scPTZ test; type: functional, organism-based; parameters: dose 300 mg/kg; procedure, shortened: as §1
[4] = system: Mus musculus; test: Anticonvulsant activity in Swiss Albino mouse at 300 mg/kg, ip after 0.5 hr by scSTY test; type: functional, organism-based; parameters: dose 300 mg/kg; procedure, shortened: as §1
[5] = system: Mus musculus; test: Anticonvulsant activity in Swiss Albino mouse at 300 mg/kg, ip after 4 hrs by scSTY test; type: functional, organism-based; parameters: dose 300 mg/kg; procedure, shortened: as §1
[6] = system: Mus musculus; test: Anticonvulsant activity in Swiss Albino mouse at 100 mg/kg, ip after 4 hrs by scPIC test; type: functional, organism-based; parameters: dose 100 mg/kg; procedure, shortened: as §1
[7] = system: Mus musculus; test: Neurotoxicity in Swiss Albino mouse at 300 mg/kg, ip after 0.5 hr by rotarod test; type: functional, organism-based; parameters: dose 300 mg/kg
Procedure, shortened: (§2)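 Swiss mice (20-25 g) are trained on an accelerating rotorod (10 rpm, 3.2 cm rod), then injected i.p. at 30, 100 or 300 mg/kg, with three per group. Neurotoxicity means failure to keep equilibrium for at least 1 min in each of three trials, checked at 0.5 and 4 h. The value reported is the minimum dose affecting half or more of the mice.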

[8] = system: Mus musculus; test: Neurotoxicity in Swiss Albino mouse at 300 mg/kg, ip after 4 hrs by rotarod test; type: functional, organism-based; parameters: dose 300 mg/kg; procedure, shortened: as §2
[9] = system: Mus musculus; test: Analgesic activity in Swiss Albino mouse assessed as number of acetic acid-induced writhing per 30 min after 100 mg/kg, ip; type: functional; conditions: route intraperitoneal
Procedure, shortened: (§3)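 Mice in groups of six dosed i.p. at 100 mg/kg, controls receiving 30% v/v PEG 400 in water. Writhing induced by i.p. 0.1 mL of 3% v/v acetic acid 1 h after drug. Writhes (abdominal stretch with at least one hind limb extended) counted over 30 min; % inhibition calculated. Mean ± SEM, Student's t test.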

[10] = system: Mus musculus; test: Analgesic activity in Swiss Albino mouse assessed as inhibition of acetic acid-induced writhing responses at 100 mg/kg, ip; type: functional; conditions: route intraperitoneal; procedure, shortened: as §3
[11] = system: Rattus norvegicus; test: Effect on spontaneous pain in Sprague-Dawley rat CCI model assessed as duration of paw withdrawal at 100 mg/kg, ip after 0.5 hr; type: functional; conditions: route intraperitoneal
Procedure, shortened: (§4)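 CCI rats (n = 4) dosed 100 mg/kg i.p. (vehicle 30% v/v PEG 400 in water). After 10 min acclimatization in a cage 5 cm above ground, cumulative time the ipsilateral paw was held off the floor over 5 min recorded, excluding locomotion lifts. Mean ± SEM; ANOVA/Bonferroni versus predrug.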

[12] = system: Rattus norvegicus; test: Effect on spontaneous pain in Sprague-Dawley rat CCI model assessed as duration of paw withdrawal at 100 mg/kg, ip after 1 hr; type: functional; conditions: route intraperitoneal; procedure, shortened: as §4
[13] = system: Rattus norvegicus; test: Effect on spontaneous pain in Sprague-Dawley rat CCI model assessed as duration of paw withdrawal at 100 mg/kg, ip after 1.5 hrs; type: functional; conditions: route intraperitoneal
Procedure, shortened: (§5)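 Unilateral CCI of sciatic nerve (Bennett and Xie) in Sprague-Dawley rats under i.p. pentobarbital sodium (65 mg/kg). Spontaneous pain is scored over 5 min after 10 min acclimatization, as cumulative time the ipsilateral paw is held off the floor. Paw lifts from locomotion or repositioning are excluded. Drug is given at 100 mg/kg i.p. with 30% v/v PEG 400 vehicle. Mean ± SEM, n = 4, compared with predrug by ANOVA/Bonferroni.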

[14] = system: Rattus norvegicus; test: Effect on spontaneous pain in Sprague-Dawley rat CCI model assessed as duration of paw withdrawal at 100 mg/kg, ip after 2 hrs; type: functional; conditions: route intraperitoneal; procedure, shortened: as §5
[15] = system: Rattus norvegicus; test: Anti-cold allodynia effect in Sprague-Dawley rat CCI model assessed as duration of paw withdrawal 100 mg/kg, ip after 2 hr; type: functional; conditions: route intraperitoneal
Procedure, shortened: (§6)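 CCI by sciatic nerve ligation under pentobarbital (65 mg/kg i.p.). Rats tested at baseline and 9 days post-surgery; those with allodynia dosed i.p. 100 mg/kg, vehicle 30% v/v PEG 400 in water. Acetone (100-200 µL) misted on midplantar affected paw; withdrawal duration recorded, three samples averaged, at least 3 min apart; n = 4.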

[16] = system: Rattus norvegicus; test: Anti-cold allodynia effect in Sprague-Dawley rat CCI model assessed as duration of paw withdrawal 100 mg/kg, ip after 2.5 hr; type: functional; conditions: route intraperitoneal; procedure, shortened: as §6
[17] = system: Rattus norvegicus; test: Effect on spontaneous pain in Sprague-Dawley rat CCI model assessed as duration of paw withdrawal at 100 mg/kg, ip after 2.5 hrs; type: functional; conditions: route intraperitoneal; procedure, shortened: as §5
[18] = system: Rattus norvegicus; test: Effect on spontaneous pain in Sprague-Dawley rat SNL model assessed as duration of paw withdrawal at 100 mg/kg, ip after 0.5 hr; type: functional; conditions: route intraperitoneal
Procedure, shortened: (§7)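 Rats underwent left L5 spinal nerve ligation (Kim and Chung) under i.p. pentobarbital (65 mg/kg). Spontaneous pain is recorded for 5 min after 10 min acclimatization, as cumulative duration the ipsilateral paw is lifted, excluding locomotor lifts. Dosing is 100 mg/kg i.p. in 30% v/v PEG 400/water, with testing at 0.5–2.5 h. Four rats, mean ± SEM versus predrug, one-way ANOVA with Bonferroni.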

[19] = system: Rattus norvegicus; test: Effect on spontaneous pain in Sprague-Dawley rat SNL model assessed as duration of paw withdrawal at 100 mg/kg, ip after 1 hr; type: functional; conditions: route intraperitoneal; procedure, shortened: as §7
[20] = system: Rattus norvegicus; test: Effect on spontaneous pain in Sprague-Dawley rat SNL model assessed as duration of paw withdrawal at 100 mg/kg, ip after 1.5 hrs; type: functional; conditions: route intraperitoneal; procedure, shortened: as §7
[21] = system: Rattus norvegicus; test: Effect on spontaneous pain in Sprague-Dawley rat SNL model assessed as duration of paw withdrawal at 100 mg/kg, ip after 2 hrs; type: functional; conditions: route intraperitoneal; procedure, shortened: as §7
[22] = system: Rattus norvegicus; test: Effect on spontaneous pain in Sprague-Dawley rat SNL model assessed as duration of paw withdrawal at 100 mg/kg, ip after 2.5 hrs; type: functional; conditions: route intraperitoneal; procedure, shortened: as §7
[23] = species: Rattus norvegicus; test: Anti-dynamic allodynic effect in Sprague-Dawley rat CCI model assessed as latency to paw withdrawal after 0.5 hr; type: functional
Procedure, shortened: (§8)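 Rats with sciatic nerve chronic constriction injury (pentobarbital 65 mg/kg i.p. anaesthesia), baseline and day 9 testing, then drug per randomization table. After 10 min acclimatization, affected plantar surface stroked mildly with a cotton-bud; paw lift recorded. n = 4; retested 0.5-2.5 h post-dose.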

[24] = species: Rattus norvegicus; test: Anti-dynamic allodynic effect in Sprague-Dawley rat CCI model assessed as latency to paw withdrawal after 1 hr; type: functional; procedure, shortened: as §8
[25] = species: Rattus norvegicus; test: Anti-dynamic allodynic effect in Sprague-Dawley rat CCI model assessed as latency to paw withdrawal after 1.5 hr; type: functional; procedure, shortened: as §8
[26] = species: Rattus norvegicus; test: Anti-dynamic allodynic effect in Sprague-Dawley rat CCI model assessed as latency to paw withdrawal after 2 hr; type: functional; procedure, shortened: as §8
[27] = species: Rattus norvegicus; test: Anti-dynamic allodynic effect in Sprague-Dawley rat CCI model assessed as latency to paw withdrawal after 2.5 hr; type: functional; procedure, shortened: as §8
[28] = system: Rattus norvegicus; test: Anti-cold allodynia effect in Sprague-Dawley rat CCI model assessed as duration of paw withdrawal at 100 mg/kg, ip after 0.5 hr; type: functional; conditions: route intraperitoneal; procedure, shortened: as §6
[29] = system: Rattus norvegicus; test: Anti-cold allodynia effect in Sprague-Dawley rat CCI model assessed as duration of paw withdrawal 100 mg/kg, ip after 1 hr; type: functional; conditions: route intraperitoneal; procedure, shortened: as §6
[30] = system: Rattus norvegicus; test: Anti-cold allodynia effect in Sprague-Dawley rat CCI model assessed as duration of paw withdrawal 100 mg/kg, ip after 1.5 hr; type: functional; conditions: route intraperitoneal; procedure, shortened: as §6

Structure (SMILES): O=C(O)CCCNC(=O)NN=C(Cc1ccccc1)Cc1ccccc1
- Activity [1]: inactive
- Activity [2]: inactive
- Activity [3]: inactive
- Activity [4]: Active
- Activity [5]: Active
- Activity [6]: Active
- Activity [7]: inactive
- Activity [8]: inactive
- Activity [9]: 10.3
- inhibition in vivo at 100 mg/kg [10]: 94%
- Activity [11]: 9.2 s
- Activity [12]: 9.7 s
- Activity [13]: 1.3 s
- Activity [14]: 3.2 s
- Activity [15]: 9.1 s
- Activity [16]: 8.3 s
- Activity [17]: 8.5 s
- Activity [18]: 22.2 s
- Activity [19]: 7.9 s
- Activity [20]: 8.9 s
- Activity [21]: 11.8 s
- Activity [22]: 7.4 s
- Activity [23]: 12 s
- Activity [24]: 13.5 s
- Activity [25]: 10.9 s
- Activity [26]: 10.9 s
- Activity [27]: 10.3 s
- Activity [28]: 24.6 s
- Activity [29]: 11.6 s
- Activity [30]: 10.4 s

Reference: ChEMBL document CHEMBL1139875, “Discovery of 4-aminobutyric acid derivatives possessing anticonvulsant and antinociceptive activities: a hybrid pharmacophore approach” (2007)
